From article PMC4827469 (ACS Central Science, 2015)
Where two headings read alike, the source gives them in different places.

Columns and labels:
PANC-1 [1] = test: in vitro cytotoxicity assay; type: cell-based; details: Homo sapiens, PANC-1, 48 h
H441 [2] = test: in vitro cytotoxicity assay; type: cell-based; details: Homo sapiens, NCI-H441, 72 h, read-out: IC50 (72 h)
How it was run: (§1)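 Cells grown in medium with 10% FBS and exposed to test compound for 72 h. Viability read by MTS or MTT stain, and IC50 derived from the readings.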

[3] = metabolite identification/biotransformation, mouse liver microsomes; type: in vitro ADME; details: 1 mg/ml protein, 5 µM drug, 1 mM NADPH, 37 °C
[4] = metabolite identification/biotransformation, rat liver microsomes; type: in vitro ADME
[5] = test system: Hep 3B HCC tumor xenografts; test: in vivo antitumor activity, subcutaneous Hep3B HCC xenograft in NSG mice; parameters: species or system mouse; details: female NSG mice, 50 mg/kg ip daily for 14 days
How it was run: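 Hep 3B hepatocellular carcinoma xenograft in mice, dosed per schedule. Paclitaxel positive control given iv at 24 mg/kg qd×5. Tumor growth inhibition, body weight and signs of toxicity monitored. Error given as SE computed from the average deviation.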

[6] = test system: A549 subcutaneous xenografts; details: NOD/SCID mice, 2 weeks of oral 30 and 60 mg/kg ref 18; cited from earlier work
LNCaP = details: read-out: IC50 reported in the lit.; natural product, LNCaP (CCRC-60088) ref 1; cited from earlier work
[7] = metabolite identification/biotransformation, human liver microsomes; type: in vitro ADME
HepG2 [8] = test: in vitro cytotoxicity assay; type: cell-based; details: Homo sapiens, HepG2, 72 h, read-out: IC50 (72 h)
How it was run: as §1

A549 [9] = details: read-out: IC50 reported in the lit.; A549 (12 h), KMUH ref 2c; cited from earlier work
AsPC-1 [10] = test: in vitro cytotoxicity assay; type: cell-based; details: Homo sapiens, ASPC1, 48 h
H838 tumor cell line = H838 tumor cell line ref 23 (Ho et al., Biomed. Pharmacother. 2014); cited from earlier work
HepG2 [11] = details: HepG2, 5% FBS, 48 h incubation, SRB stain ref 2a; cited from earlier work
Hep 3B tumor model = details: initial tumor sizes 50–70 mm^3 ref 2a, 19; cited from earlier work
Hep3B = details: 5% FBS, 48 h incubation, SRB stain ref 2a; cited from earlier work
A549 [12] = test: in vitro cytotoxicity assay; type: cell-based, human
PANC-1 [13] = details: read-out: IC50 reported in the lit.; PANC-1 (48 h), ATCC, SRB assay ref 2f; cited from earlier work
[14] = mouse pharmacokinetic study; type: in vivo; details: male, Balb/C, whole blood, 50 mg/kg
H441 [15] = details: read-out: IC50 reported in the lit.; H441, KMUH ref 2c; cited from earlier work
MDA-MB-231 = details: read-out: IC50 reported in the lit.; natural product, MDA-MB-231 (CCRC-60425) ref 1; cited from earlier work
[16] = test system: panel of human tumor cell lines; test: panel of human tumor cell lines in vitro; type: cell-based
How it was run: as §1

AsPC-1 [17] = details: read-out: IC50 reported in the lit.; AsPC-1 (48 h), ATCC, SRB assay ref 2f; cited from earlier work

COC1=C(OC)[C@H](O)[C@H](C/C=C(\C)CC/C=C(\C)CCC=C(C)C)[C@@H](C)C1=O [Compound 1, Antroquinonol A]
IC50 (PANC-1 [1]): > 25 µM | IC50 (H441 [2]): > 25 µM | biotransformation in liver microsomes [3]: rapidly converted to a major metabolite | biotransformation in liver microsomes [4]: rapidly converted to a major metabolite | tolerability [5]: generally well-tolerated with no overt signs of toxicity | weight loss [5]: ~4% | antitumor effect reported [6]: tumor growth suppression | IC50 (LNCaP): 6.1 ± 0.07 µM | biotransformation in liver microsomes [7]: rapidly converted to a major metabolite | IC50 (HepG2 [8]): > 25 µM | IC50 (A549 [9]): 25 µM | IC50 (AsPC-1 [10]): > 25 µM | IC50 (H838 tumor cell line): ~3 µM | GI50 (HepG2 [11]): 0.22 µM | antitumor activity reported in the literature (Hep 3B tumor model): statistically significant antitumor activity | GI50 (Hep3B): > 30 µM | fold more potent than previously reported (A549 [12]; A549): ~4 fold | IC50 (A549 [12]; Homo sapiens, A549, 12 h, A549 (12 h) (ATCC), 1 triplicate, 15 duplicate): 6.7 ± 2.5 µM | IC50 (PANC-1 [13]): 19 µM | AUC(0-t) ([14]; ip): 2.29 ± 0.142 µM·h | Cmax ([14]; ip): 457 ± 45 nM | Tmax ([14]; ip): 4 ± 3 h | AUC(0-t) ([14]; po): 0.266 ± 0.088 µM·h | Cmax ([14]; po): 79 ± 52 nM | Tmax ([14]; po): 2 ± 1 h | IC50 (H441 [15]): 25 µM | IC50 (MDA-MB-231): 2.6 ± 0.05 µM | fold less cytotoxic than reported for the natural product ([16]; cell lines of Table 1 except A549): 3–70 fold | cytotoxicity in tumor cell line panel ([16]; panel of Table 1): only micromolar activity | IC50 (AsPC-1 [17]): 20 µM
